According to publication PMC5554913 (ACS Medicinal Chemistry Letters, 2017):

Tests used:
[1] = system: T. brucei brucei strain BF427; assay: T. brucei growth inhibition; type: cell-based; details: for improvement in potency compared to compound 1: T. brucei EC50 vs compound 1
CYP3A4 = CYP3A4 (Homo sapiens, UniProt P08684); assay: CYP3A4 inhibition; type: in vitro ADME
[2] = system: T. brucei rhodesiense STIB900; assay: Mouse efficacy model of acute T. brucei infection; type: in vivo; details: five mice, T. brucei rhodesiense STIB900, 50 mg/kg oral gavage b.i.d. days 2-5
In short: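 Mice were infected with T. brucei rhodesiense STIB900 on day 0 and placed in groups of five. Test compound was given at 50 mg/kg by oral gavage twice daily on days 2–5, with a vehicle-treated group. Cure meant no detectable parasitemia […] through 60 days postinfection.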

[3] = system: human lymphoblasts (CRL-8155); assay: Mammalian cell growth inhibition; type: cell-based; details: CRL-8155 cell line
Hep G2 cell line = assay: Cytotoxicity on Hep G2 cell line; type: cell-based
[4] = Metabolic stability in pooled mouse liver microsomes; type: in vitro ADME; details: microsome T1/2, mouse microsomes
In short: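 Half-life of test compound measured in mouse liver microsomes. Testosterone and dextromethorphan HBr were run alongside as controls and had to fall within acceptable ranges.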

Chain of CYP3A4 (P08684 whole entry, species assumed): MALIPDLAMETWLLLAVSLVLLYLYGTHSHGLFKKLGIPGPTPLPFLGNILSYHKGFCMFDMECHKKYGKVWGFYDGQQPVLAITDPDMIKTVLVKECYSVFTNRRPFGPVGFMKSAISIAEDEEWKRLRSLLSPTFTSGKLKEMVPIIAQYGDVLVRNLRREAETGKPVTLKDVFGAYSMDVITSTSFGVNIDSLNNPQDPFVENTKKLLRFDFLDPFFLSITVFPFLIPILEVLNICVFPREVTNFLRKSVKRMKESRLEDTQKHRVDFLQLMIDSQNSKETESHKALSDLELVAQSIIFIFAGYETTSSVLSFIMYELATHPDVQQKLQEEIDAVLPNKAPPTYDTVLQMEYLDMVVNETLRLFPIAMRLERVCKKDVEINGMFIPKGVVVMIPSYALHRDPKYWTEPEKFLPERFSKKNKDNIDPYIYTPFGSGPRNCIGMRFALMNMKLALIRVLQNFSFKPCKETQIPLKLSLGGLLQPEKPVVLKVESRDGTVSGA

## CN(C)c1ccc(N2C(=O)CN(Cc3ccc(F)cc3)C2=S)cc1Cl [Compound 68, 1-(4-fluorobenzyl)-3-(4-dimethylamino-3-chlorophenyl)-2-thiohydantoin]
[1]
  improvement in potency compared to compound 1: > 100 fold
CYP3A4
  IC50: 12.8 µM
[2]
  cures (absence of detectable parasitemia for 60 days postinfection): 5/5

## COc1ccc(N2C(=O)CN(Cc3ccccc3)C2=S)cc1N(C)C [Compound 37]
[1]; T. brucei EC50 vs compound 36
  drop in activity compared to 36: 30 fold

## COc1ccc(N2C(=O)CN(Cc3ccccc3)C2=S)cc1Cl [Compound 1]
[3]
  cytotoxicity on CRL-8155: no detected cytotoxicity
Hep G2 cell line
  cytotoxicity on Hep G2: no detected cytotoxicity

## COc1ccc2c(c1)[C@]13CCCC[C@@H]1[C@H](C2)N(C)CC3 [dextromethorphan HBr]
[4]
  half-life at 1.5 µM: 9.51 min

## C[C@]12CC[C@H]3[C@@H](CCC4=CC(=O)CC[C@@]43C)[C@@H]1CC[C@@H]2O [Testosterone]
[4]
  half-life at 1.5 µM: 3.97 min

## COc1ccc(N2C(=O)CN(Cc3cccc(F)c3)C2=S)cc1Cl [Compound 40]
[1]; T. brucei EC50 vs compound 39
  decrease in potency compared to 39: 18 fold

## COc1cc(N2C(=O)CN(Cc3ccc(F)cc3Cl)C2=S)ccc1N(C)C [Compound 76, 1-(2-chloro-4-fluorobenzyl)-3-(4-dimethylamino-3-methoxyphenyl)-2-thiohydantoin]
[1]
  improvement in potency compared to compound 1: > 100 fold
[2]
  cures (absence of detectable parasitemia for 60 days postinfection): 5/5
